Data on eight molecules can be found in ChEMBL document CHEMBL1123361, “Syntheses and beta-adrenergic agonist and antiaggregatory properties of N-substituted trimetoquinol analogues” (J Med Chem, 1986).

The target of assay [1] is Beta-2 adrenergic receptor (Cavia porcellus) (UniProt Q8K4Z4).
Assay [2] deals with Beta-1 adrenergic receptor (Cavia porcellus) (UniProt B0FL73).
Assay [3] is filed under the species Homo sapiens. Nature of the assay: Compound was evaluated for the inhibition of U-46,619-induced human platelet aggregation (Antiaggregatory activity). In kind it is functional. Summed up:
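Washed human platelets (ACD blood from aspirin-free donors, apyrase-washed, resuspended in calcium-containing modified Tyrode's pH 7.4, 3×10^8/mL) preincubated with vehicle or drug 3 min at 37 °C, then challenged with the minimum U46619 dose (0.8-2.0 μM) giving maximal irreversible aggregation; turbidometric readout ≥2 min; IC50 from % inhibition vs log concentration plots; mean ± SEM, 3-4 donors.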

The species entered for assay [4] is Homo sapiens. The experiment in a line: Compound was evaluated for the secretion of [14C]- Serotonin (Antisecretory activity). The assay is classed as functional. Summed up: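 [14C]serotonin release measured in the same U46619-challenged washed human platelet samples as aggregation: supernatant radioactivity after 10000g 30 s spin, scintillation counting, relative to total after lysis; net U46619-evoked release as % of total; IC50 from % inhibition of maximal release vs log concentration; mean ± SEM, ≥3 preparations.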

Sequence of Beta-1 adrenergic receptor (Cavia porcellus) (B0FL73 1-467): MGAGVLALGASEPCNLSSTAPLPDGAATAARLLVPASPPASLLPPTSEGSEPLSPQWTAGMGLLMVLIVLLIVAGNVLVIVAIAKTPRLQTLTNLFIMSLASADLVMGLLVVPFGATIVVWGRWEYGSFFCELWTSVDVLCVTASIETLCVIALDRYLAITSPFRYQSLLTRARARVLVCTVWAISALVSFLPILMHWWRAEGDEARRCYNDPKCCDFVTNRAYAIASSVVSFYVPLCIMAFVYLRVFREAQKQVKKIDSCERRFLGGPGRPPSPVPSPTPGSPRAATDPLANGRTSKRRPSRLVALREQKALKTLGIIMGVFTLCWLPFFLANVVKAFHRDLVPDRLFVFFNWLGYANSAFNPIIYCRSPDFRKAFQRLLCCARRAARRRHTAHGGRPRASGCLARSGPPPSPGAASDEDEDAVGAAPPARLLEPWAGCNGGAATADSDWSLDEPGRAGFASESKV
Sequence of Beta-2 adrenergic receptor (Cavia porcellus) (Q8K4Z4 whole entry, looked up): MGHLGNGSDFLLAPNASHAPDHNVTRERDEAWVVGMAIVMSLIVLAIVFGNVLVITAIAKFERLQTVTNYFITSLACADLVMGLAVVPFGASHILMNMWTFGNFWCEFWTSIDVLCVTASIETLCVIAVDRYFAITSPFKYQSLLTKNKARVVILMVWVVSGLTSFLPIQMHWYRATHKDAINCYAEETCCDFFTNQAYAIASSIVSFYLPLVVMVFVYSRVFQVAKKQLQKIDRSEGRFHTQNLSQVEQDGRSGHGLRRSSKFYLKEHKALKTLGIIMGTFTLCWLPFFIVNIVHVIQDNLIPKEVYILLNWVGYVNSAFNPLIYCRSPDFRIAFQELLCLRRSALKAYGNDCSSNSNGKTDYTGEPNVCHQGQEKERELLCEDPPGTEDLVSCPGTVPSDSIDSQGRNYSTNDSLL

`COc1cc(C[C@H]2NCCc3cc(O)c(O)cc32)cc(OC)c1OC`: the values for the pD2 in assay [1] and in assay [2] were 5.63 and 5.58, respectively. The IC50 (commonly the point on the concentration scale where inhibition reaches its midpoint) in the assay filed under Homo sapiens [3] amounted to 0.71 µM; in the assay listed under Homo sapiens [4], 0.55 µM.

Take `COc1cc(CC2c3cc(O)c(O)cc3CCN2CCCl)cc(OC)c1OC` (stereo not drawn): the pD2 in assay [1] was 5.34; in assay [2] it was 4.88. The IC50 in the assay filed under Homo sapiens [3] came out at 86.6 µM; in the assay filed under Homo sapiens [4], 162 µM.

Consider `COc1cc(CC2c3cc(O)c(O)cc3CCN2Cc2ccccc2)cc(OC)c1OC` (stereo not drawn), for which the pD2 in assay [1] amounted to 5.34; in assay [2] it was 4.34. Further, the figures for the IC50 in the assay listed under Homo sapiens [3] and in the assay filed under Homo sapiens [4] were 21.2 µM and 96.5 µM, respectively.

As to `COc1cc(CC2c3cc(O)c(O)cc3CCN2CCO)cc(OC)c1OC` (stereo not drawn), the pD2 in assay [1] was 5.73; in assay [2], 5.35. For the same molecule, the IC50 in the assay listed under Homo sapiens [3] came to 71.6 µM; in the assay filed under Homo sapiens [4], 116 µM.

On to `COc1cc(CC2NCCc3cc(O)c(O)cc32)cc(OC)c1OC` (stereo not drawn), for which the figures for the pD2 in assay [1] and in assay [2] were 6.96 and 7.1, respectively.

On to `COc1cc(CC2c3cc(O)c(O)cc3CCN2C)cc(OC)c1OC` (stereo not drawn), for which the pD2 in assay [1] came out at 6.05; in assay [2], 5.89.

Turning to `COc1cc(CC2c3cc4c(cc3CCN2CCCl)OS(=O)O4)cc(OC)c1OC` (stereo not drawn), the pD2 in assay [1] is 5.58; in assay [2], 5.24. Besides, the values for the IC50 in the assay filed under Homo sapiens [3] and in the assay filed under Homo sapiens [4] were 64.2 µM and 166 µM, respectively.

On to `COc1cc(C[C@@H]2NCCc3cc(O)c(O)cc32)cc(OC)c1OC`, for which the figures for the pD2 in assay [1] and in assay [2] were 7.23 and 7.26, respectively. Besides, the values for the IC50 in the assay listed under Homo sapiens [3] and in the assay filed under Homo sapiens [4] were 19.3 µM and 24.5 µM, respectively.
